Results as given in ChEMBL document CHEMBL4433213, “Investigation on 2',3'-O-Substituted ATP Derivatives and Analogs as Novel P2X3 Receptor Antagonists” (ACS Med Chem Lett, 2019).
Calls of active or inactive are those of the source. The calls are words filed in the database; no cut-off is given here.

What was measured:
[1] = biological target: T1, P2X purinoceptor 1 (Homo sapiens, UniProt P51575); assay: Antagonist activity at human P2X1R transfected in human 1321N1 cells assessed as inhibition of ATP-induced calcium influx; assay type: cell-based
T1 sequence (P51575 whole entry): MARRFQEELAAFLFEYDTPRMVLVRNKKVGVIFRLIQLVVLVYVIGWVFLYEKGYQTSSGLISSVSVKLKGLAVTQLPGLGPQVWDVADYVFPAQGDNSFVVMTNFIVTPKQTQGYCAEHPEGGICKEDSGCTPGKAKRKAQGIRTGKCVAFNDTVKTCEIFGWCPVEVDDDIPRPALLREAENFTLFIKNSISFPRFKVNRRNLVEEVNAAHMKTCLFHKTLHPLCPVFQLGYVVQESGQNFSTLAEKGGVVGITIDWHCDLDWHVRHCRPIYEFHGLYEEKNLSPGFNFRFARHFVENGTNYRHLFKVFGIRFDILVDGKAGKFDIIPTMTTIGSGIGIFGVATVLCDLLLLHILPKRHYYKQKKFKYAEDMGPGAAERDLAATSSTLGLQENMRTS
Outline: (§1)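 1321N1 astrocytoma cells stably expressing human P2X1, P2X2, P2X3 or P2X4 receptor. Calcium influx was induced by ATP at the EC80 for each subtype. Results are given as IC50 (μM) or % inhibition at the indicated concentration.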

[2] = biological target: T2, P2X purinoceptor 1 (Homo sapiens) (UniProt P51575); assay: Antagonist activity at human P2X1R transfected in human 1321N1 cells assessed as inhibition of ATP-induced calcium influx relative to control; assay type: cell-based; conditions: concentration not given here; outline: as §1
T2 sequence (whole entry): T1 sequence (P51575 whole entry)

[3] = biological target: T3, P2X purinoceptor 3 (Homo sapiens) (UniProt P56373); assay: Antagonist activity at human P2X3R transfected in human 1321N1 cells assessed as inhibition of ATP-induced calcium influx relative to control; assay type: cell-based; conditions: concentration not given here; outline: as §1
T3 sequence (whole entry): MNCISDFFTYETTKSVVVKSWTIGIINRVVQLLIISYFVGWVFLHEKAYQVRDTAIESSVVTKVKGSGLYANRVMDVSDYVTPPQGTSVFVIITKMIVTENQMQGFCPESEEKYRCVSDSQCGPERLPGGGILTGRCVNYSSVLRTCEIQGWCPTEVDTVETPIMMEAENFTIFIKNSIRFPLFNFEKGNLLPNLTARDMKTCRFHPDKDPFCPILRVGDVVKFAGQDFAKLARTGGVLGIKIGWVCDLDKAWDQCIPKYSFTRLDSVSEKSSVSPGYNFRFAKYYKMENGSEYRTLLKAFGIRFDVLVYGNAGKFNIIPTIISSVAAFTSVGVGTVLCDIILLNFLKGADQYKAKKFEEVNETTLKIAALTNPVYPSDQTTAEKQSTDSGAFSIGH

[4] = biological target: T4, P2X purinoceptor 4 (Homo sapiens) (UniProt Q99571); assay: Antagonist activity at human P2X4R transfected in human 1321N1 cells assessed as inhibition of ATP-induced calcium influx relative to control; assay type: cell-based; conditions: concentration not given here; outline: as §1
T4 sequence (whole entry): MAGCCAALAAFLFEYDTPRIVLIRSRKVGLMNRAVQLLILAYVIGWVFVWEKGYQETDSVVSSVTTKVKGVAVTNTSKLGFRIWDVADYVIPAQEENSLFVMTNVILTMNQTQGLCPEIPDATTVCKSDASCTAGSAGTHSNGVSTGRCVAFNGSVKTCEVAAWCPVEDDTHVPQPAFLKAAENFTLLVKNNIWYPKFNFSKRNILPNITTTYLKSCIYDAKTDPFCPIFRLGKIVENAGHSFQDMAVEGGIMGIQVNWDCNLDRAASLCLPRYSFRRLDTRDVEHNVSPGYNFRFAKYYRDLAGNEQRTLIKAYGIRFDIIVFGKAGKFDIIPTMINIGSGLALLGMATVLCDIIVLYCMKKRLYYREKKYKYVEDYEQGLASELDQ

[5] = biological target: T5, P2X purinoceptor 3 (Mus musculus) (UniProt Q3UR32); assay: Agonist activity at P2X3R in mouse TG sensory neurons assessed as induction of channel current at 1 uM at -65 mV holding potential by whole cell voltage clamp method relative to alpha,beta-meATP
T5 sequence (whole entry): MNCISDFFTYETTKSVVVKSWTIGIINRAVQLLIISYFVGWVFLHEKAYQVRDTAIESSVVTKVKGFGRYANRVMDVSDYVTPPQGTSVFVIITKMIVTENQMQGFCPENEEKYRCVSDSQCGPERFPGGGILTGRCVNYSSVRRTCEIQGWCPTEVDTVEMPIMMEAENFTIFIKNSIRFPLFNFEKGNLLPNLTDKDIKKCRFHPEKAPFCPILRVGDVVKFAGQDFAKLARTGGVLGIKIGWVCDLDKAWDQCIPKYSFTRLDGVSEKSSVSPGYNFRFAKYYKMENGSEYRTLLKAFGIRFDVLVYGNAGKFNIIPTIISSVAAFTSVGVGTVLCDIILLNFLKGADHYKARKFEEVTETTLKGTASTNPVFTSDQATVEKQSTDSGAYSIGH

[6] = species on record: Mus musculus; assay: Antagonist activity at GABAA receptor in mouse TG sensory neurons assesed as inhibition of GABAA receptor agonist GABA-evoked currents at 1 uM pre-applied before GABA addition
Outline: (§2)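 In mouse trigeminal sensory neurons, test compound was preapplied at 1 μM, then 10 μM GABA (GABAA) or 10 μM 5-HT (5-HT3) was applied. Current amplitudes were normalized to the control current evoked by the same agonist alone. N = 5 cells.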

[7] = biological target: T6, 5-hydroxytryptamine receptor 3A (Mus musculus) (UniProt P23979); assay: Antagonist activity at 5-HT3 receptor in mouse TG sensory neurons assessed as inhibition of 5-HT3 receptor agonist 5-HT-evoked currents at 1 uM pre-applied before 5-HT addition; outline: as §2
T6 sequence (whole entry): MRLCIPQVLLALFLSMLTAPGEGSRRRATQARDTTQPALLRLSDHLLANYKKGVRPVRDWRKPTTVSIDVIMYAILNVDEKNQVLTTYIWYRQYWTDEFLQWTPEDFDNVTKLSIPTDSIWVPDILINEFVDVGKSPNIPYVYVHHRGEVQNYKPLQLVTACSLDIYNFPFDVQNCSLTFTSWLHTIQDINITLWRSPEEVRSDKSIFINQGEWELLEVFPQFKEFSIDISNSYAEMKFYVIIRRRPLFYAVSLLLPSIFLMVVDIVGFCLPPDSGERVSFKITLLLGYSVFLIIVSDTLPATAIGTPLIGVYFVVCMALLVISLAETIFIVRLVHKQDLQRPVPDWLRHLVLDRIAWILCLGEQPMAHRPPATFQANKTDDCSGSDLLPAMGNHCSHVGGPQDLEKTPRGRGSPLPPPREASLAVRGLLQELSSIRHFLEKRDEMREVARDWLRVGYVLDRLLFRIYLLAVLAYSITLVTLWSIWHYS

[8] = species on record: Homo sapiens; assay: Selectivity ratio of IC50 for human P2X1R transfected in human […] 1321N1 cells to IC50 for human transfected in human 1321N1 cells; assay type: cell-based
[9] = species on record: Homo sapiens; assay: Selectivity ratio of IC50 for human P2X4R transfected in human […] 1321N1 cells to IC50 for human transfected in human 1321N1 cells; assay type: cell-based

IC50 [1] [µM] | inhibition [2] [%] | inhibition [3] [%] | inhibition [4] [%] | Activity [5] [%] | inhibition [6] | inhibition [7] | SMILES | Ratio IC50 [8] | Ratio IC50 [9]
> 100 | 1 | 8 | 12 | – | – | – | Nc1ncnc2c1ncn2[C@@H]1O[C@H](COP(=O)(O)OP(=O)(O)OP(=O)(O)O)[C@H]2OCO[C@H]21 | – | –
41.1 | – | – | – | 23 | inactive | inactive | CC1(C)O[C@@H]2[C@H](O1)[C@@H](COP(=O)(O)OP(=O)(O)OP(=O)(O)O)O[C@H]2n1cnc2c(N)ncnc21 | 10 | 12
> 100 | -1 | – | – | – | inactive | inactive | Nc1ncnc2c1ncn2[C@@H]1O[C@H](COP(=O)(O)CP(=O)(O)OP(=O)(O)O)[C@H]2OC3(CCCCC3)O[C@H]21 | – | –
